# Data: paper PMC2292216 (The Journal of Experimental Medicine, 2008)
# Legend:
# BLT2 [1] = biological target: T1, BLT2 (Homo sapiens, UniProt Q9NPC1); conditions: cited from earlier work
# T1 sequence (Q9NPC1 1-358): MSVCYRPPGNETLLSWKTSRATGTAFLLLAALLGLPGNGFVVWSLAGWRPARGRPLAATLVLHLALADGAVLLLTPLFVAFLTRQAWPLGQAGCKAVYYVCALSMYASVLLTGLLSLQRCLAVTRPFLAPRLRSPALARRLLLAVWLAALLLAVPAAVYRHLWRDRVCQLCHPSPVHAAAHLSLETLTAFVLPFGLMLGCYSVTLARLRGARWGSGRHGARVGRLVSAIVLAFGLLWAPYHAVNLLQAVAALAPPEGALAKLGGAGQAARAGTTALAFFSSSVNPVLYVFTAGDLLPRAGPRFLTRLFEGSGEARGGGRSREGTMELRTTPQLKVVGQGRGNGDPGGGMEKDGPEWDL
# BLT2 [2] = biological target: T1, BLT2; test: Boyden chamber chemotaxis assay of CHO-BLT2 cells; type: cell-based; conditions: for concentration required for maximal chemotaxis: Boyden chamber
# mouse BMMCs = test: Chemotaxis; type: cell-based
# Outline: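 BMMCs from WT, BLT1-KO and BLT2-KO mice (knockouts backcrossed to BALB/c for 10 generations) grown in RPMI 1640 with 10% fetal calf serum, 0.1 mM nonessential amino acids and 50% WEHI-3 cell-conditioned medium; maturation checked by flow cytometry. Migration toward test compound measured; stem cell factor (via c-kit) as positive control.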
# BLT2 [3] = biological target: T1, BLT2; test: cAMP assay; type: cell-based
# human BLT1 [4] = biological target: T2, human BLT1 (Homo sapiens, UniProt Q15722); test: Intracellular calcium mobilization in CHO-BLT1 cells; type: cell-based; conditions: concentrations as high as 3.3 μM
# T2 sequence (Q15722 whole entry): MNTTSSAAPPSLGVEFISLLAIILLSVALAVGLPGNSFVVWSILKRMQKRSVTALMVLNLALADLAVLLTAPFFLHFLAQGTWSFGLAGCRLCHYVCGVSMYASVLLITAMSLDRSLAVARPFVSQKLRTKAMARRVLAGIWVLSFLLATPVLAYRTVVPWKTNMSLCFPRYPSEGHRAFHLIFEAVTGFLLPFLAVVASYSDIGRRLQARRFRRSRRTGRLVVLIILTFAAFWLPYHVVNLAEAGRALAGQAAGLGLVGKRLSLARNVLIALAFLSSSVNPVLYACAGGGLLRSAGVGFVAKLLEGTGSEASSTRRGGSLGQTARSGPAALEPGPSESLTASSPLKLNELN
# BLT2 [5] = biological target: T1, BLT2; test: IP accumulation assay in COS-7 cells coexpressing BLT2 and G14; type: cell-based
# human BLT1 [6] = biological target: T2, human BLT1; test: cAMP assay; type: cell-based; conditions: CHO-BLT1 cells, 50 μM forskolin
# mouse BLT2 = biological target: T3, mouse BLT2 (Mus musculus, UniProt Q9JJL9); test: IP accumulation assay in cells cotransfected with mouse BLT2 and G14; type: cell-based
# T3 sequence (Q9JJL9 1-360): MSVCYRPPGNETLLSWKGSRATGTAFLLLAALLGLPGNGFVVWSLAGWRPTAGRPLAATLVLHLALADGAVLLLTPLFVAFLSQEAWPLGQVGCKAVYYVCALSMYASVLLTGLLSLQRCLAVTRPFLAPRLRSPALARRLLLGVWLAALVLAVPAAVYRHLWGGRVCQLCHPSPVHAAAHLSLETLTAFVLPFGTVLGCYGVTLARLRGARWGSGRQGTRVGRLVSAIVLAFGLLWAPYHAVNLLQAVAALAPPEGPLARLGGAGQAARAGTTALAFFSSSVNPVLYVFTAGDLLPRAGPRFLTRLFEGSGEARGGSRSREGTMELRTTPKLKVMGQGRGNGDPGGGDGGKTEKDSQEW
# platelets = test: Platelet aggregation; type: cell-based; conditions: unpublished data
# human BLT1 [7] = biological target: T2, human BLT1; test: Boyden chamber chemotaxis assay of CHO-BLT1 cells; type: cell-based
# BLT2 [8] = biological target: T1, BLT2; test: [3H]LTB4 displacement assay, membrane preparations of CHO-BLT2 cells; type: binding
# BLT2 [9] = biological target: T1, BLT2; test: Cytosensor microphysiometer assay in CHO-BLT2 cells; type: cell-based
# Outline: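 CHO cells stably expressing BLT2, with BLT1 and mock transfectants alongside. Proton flux recorded by cytosensor microphysiometer on exposure to lipid extracts from rat, mouse or platelet sources, or to 1-min RP-HPLC fractions (MeOH/H2O/AcOH 70:30:0.01). ATP served as control for endogenous purinergic receptors.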
Compound,agonist activity at BLT2 (BLT2 [1]),concentration required for maximal chemotaxis (BLT2 [2]),migration of BMMCs (mouse BMMCs; BMMCs from BLT2-KO mice),migration of BMMCs (mouse BMMCs; BMMCs from WT mice),migration of BMMCs (mouse BMMCs; BMMCs from BLT1-KO mice),further results
CCCCC/C=C\C[C@H](O)/C=C/C=C\C/C=C\CCCC(=O)O [12-HETE],weak agonists,–,–,–,–,–
"CCCCC/C=C\C[C@@H](O)/C=C/C=C/C=C\[C@@H](O)CCCC(=O)O [LTB4, 5(S), 12(R)-dihydroxy-6, 14-cis-8, 10-trans-eicosatetraenoic acid]",–,"> 1,000 nM",migrated in response to LTB4,migrated in response to LTB4,–,–
CCCCC[C@H](O)/C=C/C=C\C/C=C\C/C=C\CCCC(=O)O [15-HETE],weak agonists,–,–,–,–,–
"CCCCC[C@H](O)/C=C/C=C/C/C=C\CCCC(=O)O [12-HHT, 12(S)-hydroxyheptadeca-5Z, 8E, 10E–trienoic acid]",–,30 nM,–,migrated in response to 12-HHT,migrated in response to 12-HHT,IC50 (BLT2 [3]): 1 nM; calcium mobilization (human BLT1 [4]): failed to induce calcium mobilization; EC50 (BLT2 [5]): 5.4 nM; adenylyl cyclase inhibition (human BLT1 [6]): had no effect; activation of mouse BLT2 by IP accumulation (mouse BLT2): activated mouse BLT2; agonistic activity in platelet aggregation (platelets): did not display agonistic activity; chemotaxis (human BLT1 [7]): failed to induce chemotaxis; IC50 (BLT2 [8]): 2.8 nM; activation of BLT2 in the cytosensor assay (BLT2 [9]): able to activate BLT2
pertussis toxin,–,–,–,–,–,"effect of pretreatment on 12-HHT-dependent adenylyl cyclase inhibition (BLT2 [3]; CHO-BLT2 cells, pretreatment): completely blocked; effect of pretreatment on 12-HHT-induced chemotaxis (BLT2 [2]; pretreatment): completely abolished"
"SCF: stem cell factor, positive control inducing chemotaxis through the c-kit receptor",–,–,induced robust chemotaxis,induced robust chemotaxis,induced robust chemotaxis,–
